A short description of assay [1]: RPL19A-GFP modulators, yeast TOR pathway, confirmation, cell-based, S. cerevisiae, flow cytometry, cherry picks, mother/daughter gates (AID 2270;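 active means GFP response below 50% of the DMSO control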). The conditions noted are these: S. cerevisiae RPL19A-GFP strain, 3 h, at 10 µM, stronger effect = lower value, 100 = same GFP as DMSO wells. In general terms: In flow cytometry, cells or beads pass a laser one at a time.
Assay [2] in a line: LAP4-GFP expression modulators in yeast, confirmation, cell-based, cherry picks, flow cytometry, mother/daughter gates (AID 2271;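 active means GFP response above 150% of the DMSO control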;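 further: ratio of sample to DMSO plate mean so 100% equals DMSO level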). To be noted: S. cerevisiae LAP4-GFP strain, 3 h, at 10 µM, stronger effect = higher value, 100 means same as DMSO control. The procedure, abridged:
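Measured by: GFP by flow cytometry. Test system: GFP-fusion yeast strain. Input: yeast cells seeded at OD600 of 0.2. Timing: 30 °C, 3 h compound incubation, rotating. Buffer or medium: synthetic complete medium for yeast. Benchmarks: DMSO-only negative wells, rapamycin 400 ng/mL positive wells. Compound: 10 µM single dose.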

Assay [3] in a line: modulators of MEP2-GFP levels in yeast, confirmation, S. cerevisiae, flow cytometry GFP, cherry picks (AID 2272;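 active means GFP response above 150% of the DMSO control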;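 further: ratio of well signal to plate DMSO mean so 100% equals DMSO level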). To be noted: S. cerevisiae MEP2-GFP strain, 3 h, at 10 µM, stronger effect = higher value.
Assay [4] can be described thus: AGP1-GFP expression modulators, hit retest, confirmation, cell-based, flow cytometry, S. cerevisiae, cherry picks (AID 2273).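 Further: median GFP channel fluorescence over the whole cell population gate.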 The conditions noted are these: S. cerevisiae AGP1-GFP strain, 3 h, at 10 µM.
A short description of assay [5]: modulators of CIT2-GFP expression in yeast, confirmation, S. cerevisiae, GFP fusion, cherry picks, mother/daughter gates (AID 2274). The conditions noted are these: S. cerevisiae CIT2-GFP strain, flow cytometry, 3 h, at 10 µM, stronger effect = higher value.
Where [6] appears, read: measured here: daughter cell gate.
The mark [7] stands for this setting: measured here: mother cell gate.
[8] abbreviates: measured here: daughter cell gate response.
Setting [9] is: measured here: mother cell gate response.

The record followed here is PubChem BioAssay.

Active and inactive are the calls of the source.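 How the source made its calls, unless noted: active means GFP response above 150% of the DMSO level; inconclusive means fewer than 70 events counted for a yeast strain; inactive means the rest.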

With `CCCc1nnc(NC(=O)c2nc(S(=O)(=O)Cc3cccc(C)c3)ncc2Cl)s1`, the GFP response vs DMSO was 95.1% (inactive) in assay [1], 96.4% in assay [1] (setting [6]), 95.2% in assay [1] (setting [7]) and 103% (inactive) in assay [3]. The GFP response relative to DMSO in assay [2] is 106% (inactive); in assay [2] (setting [8]), 102%; in assay [2] (setting [9]), 107%. Besides, the GFP response, % of DMSO is 101% (inactive) in assay [4], 97.2% (inactive) in assay [5], 99.3% in assay [5] (setting [6]) and 98.2% in assay [5] (setting [7]).

With `CCCc1[nH]nc2c1C(c1ccc(O)c(OC)c1)C(C#N)=C(N)O2` (configuration not stated), the GFP response vs DMSO in assay [1] is 103% (inactive); in assay [1] (setting [6]), 101%; in assay [1] (setting [7]), 103%; in assay [3], 107% (inactive). Further, the results for the GFP response relative to DMSO in assay [2], in assay [2] (setting [8]) and in assay [2] (setting [9]) were 92.6% (inactive), 94.1% and 93.1%, respectively. Besides, the GFP response, % of DMSO in assay [4] was 97.6% (inactive); in assay [5] it was 103% (inactive); in assay [5] (setting [6]) it was 101%; in assay [5] (setting [7]), 103%.

As to `O=C(Nc1nc(-c2ccccc2)cs1)c1ccc(Br)o1`, the GFP response vs DMSO in assay [1] is 102% (inactive); in assay [1] (setting [6]), 101%; in assay [1] (setting [7]), 101%; in assay [3] it was 99% (inactive). Besides, the GFP response relative to DMSO in assay [2] is 106% (inactive); in assay [2] (setting [8]), 101%; in assay [2] (setting [9]), 108%. In addition, the GFP response, % of DMSO was 94.9% (inactive) in assay [4], 108% (inactive) in assay [5], 105% in assay [5] (setting [6]) and 107% in assay [5] (setting [7]).

With `CC(C)(C)n1nc(-c2ccc(Cl)cc2)c2c(N)ncnc21`, the GFP response vs DMSO in assay [1] is 44.2% (active); in assay [1] (setting [6]), 39.7%; in assay [1] (setting [7]), 45.6%; in assay [3] it was 118% (inactive). Further, the GFP response relative to DMSO is 191% (active) in assay [2], 172% in assay [2] (setting [8]) and 195% in assay [2] (setting [9]). For the same compound, the GFP response, % of DMSO in assay [4] was 106% (inactive); in assay [5], 44.4% (inactive); in assay [5] (setting [6]), 46.1%; in assay [5] (setting [7]) it was 42.4%.

For `Cc1c(C(=O)Nc2ccccc2)cnn1-c1ccccc1`, the GFP response vs DMSO in assay [1] is 98.2% (inactive); in assay [1] (setting [6]), 97.4%; in assay [1] (setting [7]) it was 99.2%; in assay [3], 105% (inactive). The results for the GFP response relative to DMSO in assay [2], in assay [2] (setting [8]) and in assay [2] (setting [9]) were 103% (inactive), 101% and 105%, respectively. Also, the GFP response, % of DMSO in assay [4] is 96.8% (inactive); in assay [5] it was 104% (inactive); in assay [5] (setting [6]) it was 97.2%; in assay [5] (setting [7]), 103%.

As to `COc1ccccc1NC(=O)c1ccc([N+](=O)[O-])o1`, the GFP response vs DMSO in assay [1] is 102% (inactive); in assay [1] (setting [6]), 102%; in assay [1] (setting [7]) it was 101%; in assay [3], 102% (inactive). Moreover, the GFP response relative to DMSO was 120% (inactive) in assay [2], 115% in assay [2] (setting [8]) and 122% in assay [2] (setting [9]). Further, the GFP response, % of DMSO in assay [4] was 99.3% (inactive); in assay [5] it was 107% (inactive); in assay [5] (setting [6]) it was 108%; in assay [5] (setting [7]), 106%.

On to `O=C(c1ccccn1)c1conc1C(=O)c1ccc(Br)cc1`, for which the GFP response vs DMSO in assay [1] is 98.2% (inactive); in assay [1] (setting [6]), 93.9%; in assay [1] (setting [7]) it was 102%; in assay [3] it was 153% (inactive). Also, the values for the GFP response relative to DMSO in assay [2], in assay [2] (setting [8]) and in assay [2] (setting [9]) were 204% (active), 159% and 213%, respectively. For the same compound, the GFP response, % of DMSO in assay [4] is 105% (inactive); in assay [5], 139% (inactive); in assay [5] (setting [6]), 126%; in assay [5] (setting [7]), 147%.

Consider `Cc1ccc(NC(=O)c2nc(S(=O)(=O)Cc3ccccc3C)ncc2Cl)cc1C`, for which the GFP response vs DMSO was 91.6% (inactive) in assay [1], 89.6% in assay [1] (setting [6]), 91.6% in assay [1] (setting [7]) and 103% (inactive) in assay [3]. The results for the GFP response relative to DMSO in assay [2], in assay [2] (setting [8]) and in assay [2] (setting [9]) were 107% (inactive), 107% and 107%, respectively. Besides, the GFP response, % of DMSO was 107% (inactive) in assay [4], 94.4% (inactive) in assay [5], 92.3% in assay [5] (setting [6]) and 94.9% in assay [5] (setting [7]).

`COc1ccc(NC(=O)C2CCN(S(=O)(=O)c3ccc(OC)c(OC)c3)CC2)c(OC)c1`: the GFP response vs DMSO was 90.6% (inactive) in assay [1], 92% in assay [1] (setting [6]), 89% in assay [1] (setting [7]) and 107% (inactive) in assay [3]. Further, the GFP response relative to DMSO is 99.5% (inactive) in assay [2], 99.1% in assay [2] (setting [8]) and 102% in assay [2] (setting [9]). For the same compound, the GFP response, % of DMSO in assay [4] was 100% (inactive); in assay [5], 103% (inactive); in assay [5] (setting [6]), 97.4%; in assay [5] (setting [7]), 105%.

On to `Cc1cc(C)c(S(C)(=O)=O)c(S(=O)(=O)c2ccc(Cl)cc2)n1`, for which the GFP response vs DMSO is 100% (inactive) in assay [1], 100% in assay [1] (setting [6]), 100% in assay [1] (setting [7]) and 98.3% (inactive) in assay [3]. Further, the GFP response relative to DMSO in assay [2] is 99.2% (inactive); in assay [2] (setting [8]), 97.6%; in assay [2] (setting [9]), 99.3%. Besides, the GFP response, % of DMSO in assay [4] was 100% (inactive); in assay [5] it was 103% (inactive); in assay [5] (setting [6]), 103%; in assay [5] (setting [7]) it was 101%.

Regarding `Clc1ccc(-n2cccc2)cn1`, the GFP response vs DMSO in assay [1] was 101% (inactive); in assay [1] (setting [6]), 99.2%; in assay [1] (setting [7]), 102%; in assay [3] it was 100% (inactive). Also, the GFP response relative to DMSO in assay [2] was 93.8% (inactive); in assay [2] (setting [8]), 95.6%; in assay [2] (setting [9]), 95.2%. The GFP response, % of DMSO in assay [4] is 96.3% (inactive); in assay [5], 99.1% (inactive); in assay [5] (setting [6]), 98.1%; in assay [5] (setting [7]) it was 101%.

Take `Cc1cccc(Sc2ccc([N+](=O)[O-])cn2)c1`: the GFP response vs DMSO in assay [1] is 98.6% (inactive); in assay [1] (setting [6]), 98.9%; in assay [1] (setting [7]), 98%; in assay [3], 105% (inactive). Moreover, the GFP response relative to DMSO is 92.4% (inactive) in assay [2], 92% in assay [2] (setting [8]) and 92% in assay [2] (setting [9]). The GFP response, % of DMSO is 104% (inactive) in assay [4], 103% (inactive) in assay [5], 103% in assay [5] (setting [6]) and 104% in assay [5] (setting [7]).

Take `Cc1cc(Cl)ccc1N1C(=O)CC(SCCC(=O)O)C1=O` (configuration not stated): the GFP response vs DMSO in assay [1] is 96.4% (inactive); in assay [1] (setting [6]) it was 97.6%; in assay [1] (setting [7]), 95.3%; in assay [3] it was 102% (inactive). Further, the GFP response relative to DMSO in assay [2] is 103% (inactive); in assay [2] (setting [8]), 102%; in assay [2] (setting [9]), 105%. The GFP response, % of DMSO in assay [4] is 97.8% (inactive); in assay [5] it was 103% (inactive); in assay [5] (setting [6]) it was 103%; in assay [5] (setting [7]), 101%.

Consider `O=C(O)Cc1sc(Nc2ccc(F)cc2)nc1-c1cccs1`, for which the GFP response vs DMSO in assay [1] was 97.6% (inactive); in assay [1] (setting [6]), 99.4%; in assay [1] (setting [7]) it was 97%; in assay [3] it was 110% (inactive). Further, the GFP response relative to DMSO in assay [2] is 129% (inactive); in assay [2] (setting [8]), 125%; in assay [2] (setting [9]), 135%. Moreover, the GFP response, % of DMSO is 108% (inactive) in assay [4], 103% (inactive) in assay [5], 103% in assay [5] (setting [6]) and 103% in assay [5] (setting [7]).

`Clc1ccccc1N=C1NN=C(c2cccs2)CS1`: the GFP response vs DMSO is 96.8% (inactive) in assay [1], 93.4% in assay [1] (setting [6]), 95.7% in assay [1] (setting [7]) and 90.5% (inactive) in assay [3]. Also, the GFP response relative to DMSO in assay [2] was 108% (inactive); in assay [2] (setting [8]), 106%; in assay [2] (setting [9]), 113%. Further, the GFP response, % of DMSO in assay [4] is 98.8% (inactive); in assay [5] it was 90.1% (inactive); in assay [5] (setting [6]) it was 88.4%; in assay [5] (setting [7]), 89.5%.

On to `COc1ccc(/C=C2\Sc3ccc(C(=O)N4CCc5ccccc5C4)cc3N(C)C2=O)cc1`, for which the GFP response vs DMSO in assay [1] was 98.4% (inactive); in assay [1] (setting [6]), 97.4%; in assay [1] (setting [7]) it was 99.5%; in assay [3] it was 102% (inactive). For the same compound, the GFP response relative to DMSO in assay [2] is 99.2% (inactive); in assay [2] (setting [8]), 99.2%; in assay [2] (setting [9]) it was 98.3%. The GFP response, % of DMSO in assay [4] was 102% (inactive); in assay [5] it was 99.7% (inactive); in assay [5] (setting [6]), 99.1%; in assay [5] (setting [7]), 98.5%.

Consider `N#Cc1cc([N+](=O)[O-])c(-n2nnc3ccccc32)c([N+](=O)[O-])c1`, for which the GFP response vs DMSO in assay [1] was 92.8% (inactive); in assay [1] (setting [6]), 94.7%; in assay [1] (setting [7]) it was 88.8%; in assay [3], 90.5% (inactive). Besides, the GFP response relative to DMSO in assay [2] was 172% (active); in assay [2] (setting [8]), 149%; in assay [2] (setting [9]) it was 184%. In addition, the GFP response, % of DMSO in assay [4] was 98.2% (inactive); in assay [5], 100% (inactive); in assay [5] (setting [6]) it was 99.2%; in assay [5] (setting [7]), 93.2%.
